Activity calls are given as the source filed them.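 How the source made its calls, unless noted: active means visually confirmed hit in the image check and inhibition above 20%; inconclusive means visually confirmed hit but inhibition not above 20%; inactive means no visual hit in the image check.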
Tests used:
[1] = inhibitors of TNFa-induced NFkB p65 translocation, primary screen, imaging, HUVEC, MLSMR starter and 10KST1 sets (AID 438;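 active means inhibition above 20% together with a positive visual image hit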;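 further: compound added about 3h40 before a 20 min TNFalpha stimulation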;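 on inhibition: signal is the nuclear over cytoplasmic p65 intensity ratio per well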); conditions: HUVEC TNFa-induced p65 nuclear translocation; cell count: measured here: nuclei count (cytotoxicity indicator), at 2.08 µM; inhibition: at 2 µM, stronger effect = higher value, 0% TNFa-plus-vehicle, 100% no-TNFa wells
[2] = inhibitors of E-selectin induction by TNFa, primary screen, imaging, HUVEC, immunofluorescence, MLSMR starter and 10KST1 sets (AID 487); conditions: HUVEC TNFalpha-induced E-selectin immunofluorescence imaging, at 2 µM; inhibition: stronger effect = higher value; nuclei count: measured here: cell number, toxicity;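 on inhibition: signal is fraction of cell area covered by stained E-selectin grains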;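 on nuclei count: 100% = median nuclei count of all wells on the same plate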
[3] = DUSP6 inhibitors restoring Erk phosphorylation by chemical complementation, primary imaging in DUSP6-transfected HeLa (AID 609;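 active means compounds giving at least 50% inhibition in the cell-based MKP-3 phosphatase rescue imaging test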;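 on inhibition: phospho-Erk level distribution per well compared with pooled transfected vehicle control wells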); conditions: HeLa MKP-3 transfected, phospho-Erk imaging KS statistic, at 10 µM, cells stimulated with TPA for 15 min
[4] = target: Dual specificity protein phosphatase 6 (Homo sapiens) (UniProt Q16828); experiment: as above; conditions: HeLa MKP-3 transfected, phospho-Erk imaging KS statistic; at 10 µM; stronger effect = higher value; cells stimulated with TPA for 15 min
[5] = target: Voltage-gated potassium channel subunit beta-2 (Rattus norvegicus) (UniProt P62483); experiment: KvBeta enzyme negative modulators, primary screen, biochemical, NADPH fluorescence (AID 622;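 active means fluorescence slope higher than the sample average by over 3 SD, cut at about -0.22 in these data, passing the limit was not always enough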;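 further: slope of raw intensity against log time taken from 70 to 1610 s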); conditions: recombinant KvBeta, 4-cyanobenzaldehyde reduction, at 10 µM, stronger effect = higher value
[6] = target: Voltage-gated potassium channel subunit beta-2 (Rattus norvegicus) (UniProt P62483); experiment: KvBeta positive modulators, primary screen, biochemical, NADPH fluorescence (AID 623;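 active means NADPH fluorescence slope more negative than the mean of all samples by about 3 SD, 99.7% confidence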;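 further: fluorescence intensity change per second fitted from 20 to 320 s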); conditions: Recombinant KvBeta, NADPH fluorescence decrease slope, 10 min; at 10 µM; stronger effect = lower value
[7] = target: Alpha-2C adrenergic receptor (Homo sapiens) (UniProt P18825); experiment: modulators of alpha2C/GIRK thallium flux, primary screen, cell-based, HEK293 alpha2C/GIRK1/2 (AID 624;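 active means fluorescence slope after compound addition differing from the mean of all screened samples at 99.7% confidence, in either direction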;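 further: slope of fluorescence ratio to pre-addition baseline per second over 15 to 24 s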); conditions: thallium flux BTC fluorescence, at 10 µM, actives lie on both sides
[8] = inhibitors of larval lipid processing in zebrafish, primary screen, whole organism, PED6 fluorescence, gall bladder and intestine (AID 686;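 active means a full or partial loss of lipid-probe fluorescence in the fish gall bladder, intestine or both, judged by eye; inactive means no fluorescence loss, or compound toxic to the fish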;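 further: larvae 5 to 7 days old with five fish per well; signal comes from phospholipase A2 cleavage of quenched PED6 carried via bile; overnight exposure to compound and PED6 before scoring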); conditions: Zebrafish larvae PED6 lipid processing, fluorescence scoring; screened at 20 µM (by protocol)
Outline: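 Also added: quenched phospholipase substrate PED6, 100 nM final, ingested by larvae; System: zebrafish larvae, 5-7 d; Quantity: 5 larvae per well; Compound: 20 µM single dose; Schedule: overnight compound and PED6 incubation; Read-out: visual per-well fluorescence inhibition score; Measured by: By-eye fluorescence microscopy; Medium: E3.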

[9] = inhibitors of Chlamydomonas gravitaxis, primary screen, whole organism, Chlamydomonas reinhardtii, WT vs cilia-less mutant, absorbance, 96-well (AID 463189;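 active means inhibition at or above 50% relative to wild type and mutant plate controls; inactive means inhibition below 50%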;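 further: 0% = wild type cc124 cells in DMSO and 100% = ciliumless bld1 mutant cells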); conditions: OD600 absorbance, 2 days, at 10 µM, stronger effect = higher value
[10] = measured here: cell density z-score
[11] = measured here: nuclear c-Myc green intensity z-score
[12] = measured here: nuclear pErk red intensity z-score, stronger effect = higher value

Sequence of Voltage-gated potassium channel subunit beta-2 (Rattus norvegicus) (P62483 whole entry, looked up): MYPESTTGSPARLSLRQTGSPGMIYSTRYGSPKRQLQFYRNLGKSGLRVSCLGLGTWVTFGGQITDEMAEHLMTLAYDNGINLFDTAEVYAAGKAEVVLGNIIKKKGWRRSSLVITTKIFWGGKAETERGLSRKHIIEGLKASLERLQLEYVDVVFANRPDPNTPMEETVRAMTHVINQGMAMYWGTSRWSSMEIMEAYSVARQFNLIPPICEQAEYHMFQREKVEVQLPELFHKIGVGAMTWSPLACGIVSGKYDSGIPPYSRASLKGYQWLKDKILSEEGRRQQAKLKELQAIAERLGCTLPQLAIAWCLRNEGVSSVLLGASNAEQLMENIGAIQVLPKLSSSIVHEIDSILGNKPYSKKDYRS
Sequence of Alpha-2C adrenergic receptor (Homo sapiens) (P18825 whole entry, looked up): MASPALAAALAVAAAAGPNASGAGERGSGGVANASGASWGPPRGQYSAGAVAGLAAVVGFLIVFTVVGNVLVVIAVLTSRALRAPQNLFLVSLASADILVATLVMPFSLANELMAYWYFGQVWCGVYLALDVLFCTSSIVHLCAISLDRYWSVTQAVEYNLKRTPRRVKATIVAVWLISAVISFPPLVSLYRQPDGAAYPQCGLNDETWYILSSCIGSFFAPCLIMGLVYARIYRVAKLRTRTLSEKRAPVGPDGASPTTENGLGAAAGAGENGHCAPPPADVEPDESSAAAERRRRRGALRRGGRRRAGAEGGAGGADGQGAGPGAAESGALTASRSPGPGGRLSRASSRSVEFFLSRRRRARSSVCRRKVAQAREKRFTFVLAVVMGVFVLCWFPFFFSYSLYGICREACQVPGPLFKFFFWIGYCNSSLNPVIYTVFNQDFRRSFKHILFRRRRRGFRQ
Sequence of Dual specificity protein phosphatase 6 (Homo sapiens) (Q16828 whole entry, looked up): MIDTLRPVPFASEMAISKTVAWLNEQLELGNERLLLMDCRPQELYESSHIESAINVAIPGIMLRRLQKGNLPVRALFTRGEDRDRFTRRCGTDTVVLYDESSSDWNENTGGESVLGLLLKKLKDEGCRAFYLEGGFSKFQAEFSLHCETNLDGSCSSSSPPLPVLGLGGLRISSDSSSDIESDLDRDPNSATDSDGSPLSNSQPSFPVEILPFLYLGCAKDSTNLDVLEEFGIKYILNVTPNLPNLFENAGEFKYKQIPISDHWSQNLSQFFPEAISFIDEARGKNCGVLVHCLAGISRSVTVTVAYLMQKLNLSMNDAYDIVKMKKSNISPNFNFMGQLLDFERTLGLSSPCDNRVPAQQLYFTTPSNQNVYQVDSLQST

| Structure (SMILES) | cell count [1] | inhibition [1] | inhibition [2] | nuclei count [2] | z-score [3, 10] | z-score [3, 11] | z-score [3, 12] | inhibition [4] | fluorescence slope [5] | NADPH fluorescence slope [6] | slope [7] | outcome [8] | inhibition [9] |
| --- | --- | --- | --- | --- | --- | --- | --- | --- | --- | --- | --- | --- | --- |
| CN(C)c1ccc(C2C3C(=O)N(c4ccc(C(=O)O)cc4)C(=O)C3ON2c2ccccc2)cc1 (stereo not drawn) | 491 | -9.3% (inactive) | -30.7% (inactive) | 148% | -0.854 | -1.46 | 0.576 | -13.3% (inactive) | -0.506 (inactive) | -3.3e-05 (inactive) | 0.00498 (inactive) | inactive | 13% (inactive) |
| COC(=O)c1sccc1NC(=O)c1c(C)cc(=O)oc1C | 553 | 2.4% (inactive) | -142% (inactive) | 138% | 0.942 | 0.338 | -0.793 | -8.76% (inactive) | -0.515 (inactive) | -3.4e-05 (inactive) | 0.00537 (inactive) | inactive | -11.2% (inactive) |
| CCCCc1c(C)nn(-c2nnc3c4ccccc4n(C)c3n2)c1C | 575 | -12.6% (inactive) | -37.2% (inactive) | 161% | -0.575 | 2.07 | -0.403 | 7.73% (inactive) | -0.48 (inactive) | -5.6e-05 (inactive) | 0.00441 (inactive) | inactive | 21.4% (inactive) |
| CCOc1ccc(-n2c3nc4ccccc4nc3c3c(=O)n(Cc4ccco4)cnc32)cc1 | 381 | -13% (inactive) | -105% (inactive) | 171% | 0.174 | 0.579 | -1.27 | -7.01% (inactive) | -0.417 (inactive) | -0.000107 (inactive) | 0.00519 (inactive) | inactive | -0.886% (inactive) |
| CC(C)c1nc(N2CCOCC2)c(C#N)c2c1CCC2 | 533 | 2.9% (inactive) | -92.4% (inactive) | 140% | 0.739 | -0.974 | -0.00414 | 10.5% (inactive) | -0.511 (inactive) | 3.3e-06 (inactive) | 0.0055 (inactive) | inactive; toxic | -0.955% (inactive) |
| O=C(Cc1cscn1)c1ccc(O)cc1O | 564 | -6% (inactive) | -143% (inactive) | 147% | 1.34 | -0.975 | -0.882 | 11.9% (inactive) | -0.544 (inactive) | -5.6e-05 (inactive) | 0.00473 (inactive) | inactive | 8.71% (inactive) |
| CCN(CC)CCNC(=O)c1ccccc1N | 521 | -17.4% (inactive) | -314% (inactive) | 187% | 0.845 | 0.248 | 0.636 | -8.95% (inactive) | -0.463 (inactive) | -0.000132 (inactive) | 0.00488 (inactive) | inactive | -5.26% (inactive) |
| COc1cccc(OC)c1-c1nn2c(-c3ccco3)nnc2s1 | 630 | -5.2% (inactive) | -86.6% (inactive) | 172% | 0.253 | 0.886 | -0.677 | 10.1% (inactive) | -0.431 (inactive) | -0.000166 (inactive) | 0.00439 (inactive) | inactive | 5.78% (inactive) |
| COc1cccc(C2=CC(c3ccccc3)n3nnnc3N2)c1 (stereo not drawn) | 586 | 22.3% (inactive) | -12.1% (inactive) | 120% | 0.0896 | 0.142 | -0.691 | -7.01% (inactive) | -0.275 (inactive) | 1.9e-05 (inactive) | 0.00526 (inactive) | inactive | 22.4% (inactive) |
| CCOC(=O)CCc1c(C)c(C#N)c2nc3ccccc3n2c1-n1ccnc1C | 583 | -0.8% (inactive) | -125% (inactive) | 138% | -0.341 | 0.0322 | -0.112 | 7.93% (inactive) | -0.457 (inactive) | -3.9e-05 (inactive) | 0.00607 (inactive) | inactive | 21.4% (inactive) |
| CCCOc1ccc(C(C)=O)cc1CSCCC#N | 298 | -26.4% (inactive) | -186% (inactive) | 136% | -0.222 | -1.52 | 0.779 | 7.01% (inactive) | -0.462 (inactive) | -0.000379 (inactive) | 0.00586 (inactive) | inactive | 17.2% (inactive) |
| Cc1ccc(OCC(=O)N2CCC(N3CCCCCC3)CC2)cc1 | 387 | -12% (inactive) | -349% (inactive) | 176% | -0.193 | 0.541 | -0.692 | 9.39% (inactive) | -0.391 (inactive) | -2.1e-05 (inactive) | 0.00447 (inactive) | inactive | 4.12% (inactive) |
| CC1(C)Cc2c(sc3nc4n(c(=O)c23)CCC4)CO1 | 700 | -9.4% (inactive) | 43.7% (inactive) | 159% | -1.3 | 1.46 | 1.2 | 2.71% (inactive) | -0.377 (inactive) | -6e-05 (inactive) | 0.00549 (inactive) | inactive | -8.7% (inactive) |
| COC(=O)c1nn2c(C(F)(F)F)cc(-c3ccc(Br)o3)nc2c1Br | 510 | -7.1% (inactive) | 1.9% (inactive) | 120% | -1.65 | -0.461 | 2.56 | -2.07% (inactive) | -0.442 (inactive) | -6.2e-05 (inactive) | 0.00401 (inactive) | inactive | 8.6% (inactive) |
| CSc1nc(NC(C)=O)nc(C)c1Cl | 555 | 1.9% (inactive) | 33.2% (inactive) | 97.7% | -0.722 | 0.648 | -0.574 | 1.48% (inactive) | -0.343 (inactive) | -7.4e-06 (inactive) | 0.00457 (inactive) | inactive | 37.7% (inactive) |
| O=S(=O)(c1ccc(Cl)cc1)N1CCC(N2CCCCCC2)CC1 | 450 | -23.8% (inactive) | -135% (inactive) | 160% | -0.279 | -1.42 | 0.26 | 11% (inactive) | -0.321 (inactive) | 6.3e-06 (inactive) | 0.0047 (inactive) | inactive | 121% (active) |
| CCCCOc1nc2ccccc2nc1C(C#N)C(=O)NC1CCCCC1 (stereo not drawn) | 320 | -10.2% (inactive) | -124% (inactive) | 151% | -1.21 | 0.194 | 1.47 | -15.8% (inactive) | -0.41 (inactive) | -0.00013 (inactive) | 0.00654 (inactive) | inactive | 1.58% (inactive) |
| Cc1ccc(-n2c(=O)c3c4c(sc3n3c(C)nnc23)COC(C(C)C)C4)cc1 (stereo not drawn) | 551 | -2.6% (inactive) | -1.3% (inactive) | 122% | 0.656 | -0.667 | -0.392 | 9.82% (inactive) | -0.411 (inactive) | 2.1e-05 (inactive) | 0.00541 (inactive) | inactive | 49.1% (inactive) |
| N#CC1=C2SCC(O)(c3ccccc3)N2C(=O)CC1c1ccccc1 (stereo not drawn) | 487 | 0.4% (inactive) | -39.3% (inactive) | 98.1% | -0.384 | -0.62 | 2.84 | -3.98% (inactive) | -0.459 (inactive) | -0.00022 (inactive) | 0.00444 (inactive) | inactive | 13.3% (inactive) |
| CC(=O)N1CCN(c2nc(CC(C)C)c3c(c2C#N)CCC3)CC1 | 524 | 0.5% (inactive) | -100% (inactive) | 145% | -0.27 | -0.142 | -0.203 | 5.26% (inactive) | -0.477 (inactive) | -4.8e-05 (inactive) | 0.00485 (inactive) | inactive | -18% (inactive) |
| COC(=O)c1[nH]c2cc(OC)ccc2c1NC(=O)CN1CCC(C(N)=O)CC1 | 363 | 2.6% (inactive) | 14.4% (inactive) | 134% | 0.612 | -0.732 | -0.532 | 9.42% (inactive) | -0.434 (inactive) | -0.000147 (inactive) | 0.00651 (inactive) | inactive | 25.6% (inactive) |
